7 compounds from ChEMBL document CHEMBL2385032, “Dual-functional abeo-taxane derivatives destabilizing microtubule equilibrium and inhibiting NF-κB activation” (2013) can be followed below.

One test has as its system HCT-116. Briefly: Cytotoxicity against human HCT116 cells. Type of test: functional. In short, it runs like this: (§1)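 NCI-60 human tumor cell line screen run by standard NCI protocol: single-dose prescreen at 10 μM, then multi-dose testing of compounds giving over 50% growth inhibition; GI50 = concentration for 50% growth inhibition.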
A further test relates to T47D. Briefly: Cytotoxicity against human T47D cells. Type of test: functional. In short, it runs like this:
as §1

In test [1] the target is T1, Tubulin (Homo sapiens) (UniProt P68371+Q9H4B7+P0DPH7+P68366+Q13509+Q71U36+P04350+Q3ZCM7+P07437+P68363+Q9BQE3+Q6PEY2+Q13885+Q9BVA1+Q9BUF5). Kind of test: Induction of tubulin (unknown origin) polymerization at 3 uM by fluorescence assay. Format: protein-complex assay. In short, it runs like this:
(§2)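 Cell-free tubulin polymerization kit; tubulin mixed with DMSO control, 500 μM CaCl2, 3 μM paclitaxel or test compounds at 15 or 30 μM; polymerization followed kinetically by fluorescence, excitation 340 nm, emission 420 nm, in a temperature-regulated fluorimeter. Three independent experiments in triplicate.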

The next test has as its system OVCAR-3. Kind of test: Cytotoxicity against human OVCAR3 cells. Type of test: functional. An outline of the steps:
as §1

The test system of the next test is NCI-H322M. Kind of test: Cytotoxicity against human NCI-H322M cells. Type of test: functional. An outline of the steps:
as §1

The subject of the next test is SNB-19. Briefly: Cytotoxicity against human SNB19 cells. Type of test: functional. In short, it runs like this:
as §1

A further test deals with DU-145. Briefly: Cytotoxicity against human DU145 cells. Type of test: functional. An outline of the steps:
as §1

For the next test, the system named is RXF 393. Briefly: Cytotoxicity against human RXF393 cells. Format: functional. In short, it runs like this: as §1
Test [2] deals with PC-3. Kind of test: Induction of microtubule polymerization in human PC3 cells assessed as bundled sheet like pattern at 200 nM after 24 hrs by DAPI staining-based immunofluorescence microscopic analysis. Type of test: cell-based. An outline of the steps:
(§3)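 PC-3 cells grown on chamber slides 36 h, then treated 24 h (test agents 2, 5 or 10 μM; reference agents 200 nM); fixed in 4% paraformaldehyde, permeabilized with 0.5% Triton X-100, stained with anti-α-tubulin monoclonal plus FITC secondary and DAPI for nuclei; spindle and microtubule morphology by fluorescence microscopy.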

A further test has as its system MOLT-4. Briefly: Cytotoxicity against human MOLT4 cells. Format: functional. In short, it runs like this: as §1
The test system of the next test is LOX IMVI. Kind of test: Cytotoxicity against human LOXIMVI cells. Type of test: functional.
For test [3], the system named is PC-3. Briefly: Induction of microtubule depolymerization in human PC3 cells at 200 nM after 24 hrs by DAPI staining-based immunofluorescence microscopic analysis. Format: cell-based. In short, it runs like this: as §3
In the next test the test system is HEK-293T. Kind of test: Inhibition of TNF-alpha induced NF-kapppaB activation in HEK293T cells at 1.25 to 5 uM incubated 1 hr prior to TNF-alpha addition measured after 18 hrs by luciferase reporter gene assay. Format: cell-based. To be noted: Homo sapiens. (Reporter assays use an easily measured gene product as a stand-in for the process of interest.)
Test [4] addresses T1, Tubulin (Homo sapiens). Kind of test: Induction of tubulin (unknown origin) polymerization at 30 uM by fluorescence assay. Type of test: protein-complex assay. An outline of the steps:
as §2

Activity calls are given as the source filed them. The calls are words filed in the database; no cut-off is given here.

For `CC(=O)O[C@H]1C(=O)[C@@]2(C)[C@H]([C@H](OC(=O)c3ccccc3)[C@]3(O)C[C@H](OC(=O)[C@H](O)[C@@H](NC(=O)c4ccccc4)c4ccccc4)C(C)=C1C3(C)C)[C@]1(OC(C)=O)CO[C@@H]1C[C@@H]2O` [PACLITAXEL], the GI50 (in general, the concentration giving 50% growth inhibition) with HCT-116 stood at 0.01 µM; with T47D it was 0.01 µM; in the test with OVCAR-3 it was 0.02 µM; in the test on NCI-H322M it was 0.05 µM; in the test on SNB-19 it was 0.04 µM; with DU-145, 0.032 µM. Further, the figures for the concentration for 50% growth inhibition (GI50) in the test with RXF 393, in the test with MOLT-4 and in the test on LOX IMVI were 0.05 µM, 0.032 µM and 16 nM, respectively. Besides, the result on Tubulin (Homo sapiens) [1] and with PC-3 [2] was Active.

Turning to `COc1ccc(/C=C\c2cc(OC)c(OC)c(OC)c2)cc1O`, in the test with PC-3 [3], the result was Active.

Consider `C=C1C(=O)C=C[C@@]2(C)[C@@H](OC(C)=O)[C@H](OC(=O)c3ccccc3)C3=C(C)[C@@H](OC(=O)[C@H](O)[C@@H](NC(=O)c4ccccc4)c4ccccc4)C[C@@]3(C(C)(C)O)[C@@H](OC(C)=O)[C@H]12`, for which the GI50 in the test on HCT-116 amounted to 0.77 µM; in the test on T47D, 1.7 µM; in the test on OVCAR-3, 1.33 µM; in the test with NCI-H322M it was 4.69 µM; with SNB-19 it was 15.3 µM; in the test on DU-145, 1.66 µM. The results for the GI50 with RXF 393, with MOLT-4 and in the test on LOX IMVI were 0.52 µM, 2.48 µM and 1570 nM, respectively.

Turning to `C=C1[C@@H](OC(=O)[C@@H](O)[C@H](NC(=O)OC(C)(C)C)c2ccccc2)C[C@H](OC(C)=O)[C@@]2(C)[C@@H](OC(C)=O)[C@H](OC(=O)c3ccccc3)C3=C(C)[C@@H](O)C[C@@]3(C(C)(C)O)[C@@H](OC(C)=O)[C@H]12`, the 50% growth inhibitory concentration (GI50) with HCT-116 was 45.2 µM; in the test on T47D it was greater than 100 µM; in the test on OVCAR-3, 28.4 µM; with NCI-H322M, greater than 100 µM; in the test with SNB-19, greater than 100 µM; with DU-145 it was 72.4 µM. Moreover, the 50% growth inhibitory concentration (GI50) in the test on RXF 393 is 26.6 µM; with MOLT-4 it was 83.3 µM; with LOX IMVI, greater than 100000 nM.

With `C=C1C(=O)C=C[C@@]2(C)[C@@H](OC(C)=O)[C@H](OC(=O)c3ccccc3)C3=C(C)[C@@H](OC(=O)[C@H](O)[C@@H](NC(=O)OC(C)(C)C)c4ccccc4)C[C@@]3(C(C)(C)O)[C@@H](OC(C)=O)[C@H]12`, the 50% growth inhibitory concentration (GI50) in the test on HCT-116 was 1.87 µM; in the test with T47D it was 4.78 µM; with OVCAR-3 it was 3.19 µM; in the test with NCI-H322M, 24.6 µM; with SNB-19 it was greater than 100 µM; in the test with DU-145, 6.05 µM. Also, the concentration for 50% growth inhibition (GI50) in the test with RXF 393 was found to be 2.08 µM; in the test with MOLT-4 it was 3.78 µM; in the test on LOX IMVI, 2200 nM.

With `C=C1C(=O)O[C@@H]2C3O[C@]3(C)CC/C=C(\C)CC[C@@H]12` (some centres not stated), the concentration for 50% growth inhibition (GI50) is 10 µM in the test with HCT-116; 19.9 µM in the test with OVCAR-3; 19.9 µM with NCI-H322M; 63.1 µM in the test on SNB-19; 12.6 µM in the test with RXF 393; 15.8 µM in the test on MOLT-4. In addition, the inhibition entry with HEK-293T is “Active”.

Take `CC(=O)O[C@H]1C[C@H]2OC[C@@]2(OC(C)=O)[C@H]2[C@H](OC(C)=O)[C@]3(C(C)(C)O)C[C@H](OC(=O)[C@H](O)[C@@H](NC(=O)OC(C)(C)C)c4ccccc4)C(C)=C3[C@@H](OC(=O)c3ccccc3)[C@H](OC(C)=O)[C@]12C`: the GI50 in the test on HCT-116 amounted to 16.2 µM; in the test on T47D, 38.9 µM; in the test on OVCAR-3 it was 15.5 µM; in the test on NCI-H322M, 50.1 µM; with SNB-19 it was 33.1 µM; in the test with DU-145, 21.4 µM. In addition, the GI50 turned out to be 12.6 µM in the test on RXF 393, 42.7 µM with MOLT-4 and 21400 nM in the test on LOX IMVI. The result on Tubulin (Homo sapiens) [4] was Active. In the test on HEK-293T, the inhibition result is “inactive”.
